Assay outcomes as filed in PubChem BioAssay.
Compounds with a hit are over-represented: about 1.9% of the library has one in this group of screens.
M4 PAM: potentiates acetylcholine response at human M4 receptor; activation, % at 3 µM; P08173; CHO-K1 hM4/Gqi5, Fluo-8 calcium fluorescence, ACh EC20; 0% = ACh EC20, 100% = maximal ACh; actives 0.4% (n = 360,000); AID 624126;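 active = activation above its plate's cutoff, the mean activation of sample wells plus 3 SD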
Target sequence (P08173 whole entry, looked up): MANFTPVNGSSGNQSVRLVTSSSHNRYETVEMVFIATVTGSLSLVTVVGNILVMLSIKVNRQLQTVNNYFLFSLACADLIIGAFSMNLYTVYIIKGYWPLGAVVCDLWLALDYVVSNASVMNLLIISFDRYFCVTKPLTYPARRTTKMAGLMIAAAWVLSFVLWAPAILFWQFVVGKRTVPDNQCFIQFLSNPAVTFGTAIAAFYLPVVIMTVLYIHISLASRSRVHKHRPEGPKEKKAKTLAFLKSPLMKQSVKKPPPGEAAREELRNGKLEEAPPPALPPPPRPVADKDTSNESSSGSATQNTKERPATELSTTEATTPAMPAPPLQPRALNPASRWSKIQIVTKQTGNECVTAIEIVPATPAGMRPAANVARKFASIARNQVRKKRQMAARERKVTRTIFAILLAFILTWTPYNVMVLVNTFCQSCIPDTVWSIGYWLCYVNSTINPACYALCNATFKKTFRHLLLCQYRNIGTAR
M4 antag: CHRM4 antagonism in calcium assay | P08173 | CHO-hM4 cells, ACh EC80, Fluo-8 calcium fluorescence | inhibition, % at 3 µM | actives 0.73% (n = 360,000) | AID 624125;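 active = inhibition above its plate's cutoff, the mean inhibition of sample wells plus 3 SD, cut at about 27% in these data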;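 also: 0% = acetylcholine EC80 with DMSO and 100% = DMSO without agonist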
CHRM5 agonist: CHRM5 agonism in calcium assay; AID 624037; activation, % at 3 µM; actives 0.19% (n = 360,000); CHO-K1 hM5 cells, Fluo-8 calcium fluorescence; 0% DMSO wells, 100% maximal acetylcholine response;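 active = activation above the run's mean over test compounds plus 3 SD, cut at about 23% in these data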;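 also: signal is peak over basal fluorescence ratio across the kinetic read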
CHRM5 antagonist: blocks acetylcholine activation of human M5 receptor; actives 0.59% (n = 360,000); inhibition, % at 3 µM; CHO-hM5 cells, Fluo-8 calcium fluorescence, ACh EC80; AID 624040; P08912;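 active = inhibition above a per-plate cutoff, the mean of that plate's test compounds plus 3 SD, cut at about 27% in these data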;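 also: 0% = acetylcholine EC80 with DMSO and 100% = DMSO without agonist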
M4 ag: CHRM4 agonism in calcium assay; CHO-K1 hM4/Gqi5, Fluo-8 calcium fluorescence; vehicle 0%, full acetylcholine response 100%; activation, % at 3 µM; actives 0.14% (n = 360,000);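 active = activation above the run mean over all test wells plus 3 SD, cut at about 32% in these data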;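 also: peak over basal fluorescence ratio per well then scaled between controls; 0% = DMSO wells and 100% = acetylcholine at EC100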
M5 PAM: potentiates acetylcholine response at human M5 receptor. P08912. CHO-K1 hM5, Fluo-8 calcium, ACh EC20 PAM; 0% = ACh EC20, 100% = ACh EC100. activation, % at 3 µM. actives 0.3% (n = 360,000). AID 624038;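 active = activation above the run cutoff, the mean activation of all test compounds plus 3 SD, cut at about 18% in these data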
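Assay system – human M5 receptor in CHO-K1 cells · Read-out – % activation, ACh-normalized · Technique – Fluo-8 calcium fluorescence · Dosing – single-point, 3 µM nominal · Incubation – Fluo-8 loading 80 min at 37 °C plus 30 min room temperature · Repeats – singlicate, one well per test compound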
The depositor's hits bear a star.

SMILES	M4 PAM	M4 antag	CHRM5 agonist	CHRM5 antagonist	M4 ag	M5 PAM
Cn1cc([C@@H]2C[C@H]3CN(Cc4cccc(Cl)c4)C(=O)[C@]34CCCN24)c2ccccc21	-12	30*	-3	12	3	-7
CCOc1ccc2[nH]c(=O)c(CN(Cc3ccc(C)cc3)C(=O)N3CCCC3)cc2c1	-8	-5	-2	32*	0	-11
O=C(N/N=C/c1ccco1)c1cccc([N+](=O)[O-])c1	28*	1	-1	-9	1	5
CN(C)CCCN1c2ccccc2Sc2ccc(C(F)(F)F)cc21	-17	83*	1	98*	11	-18
Nc1nonc1-n1nnc(C(=O)N/N=C/c2ccco2)c1CSc1ccc(Cl)cc1	-3	7	0	3	2	3
O=C(CSc1nnc(NC(=O)c2ccco2)s1)Nc1ccccc1F	25*	-2	-8	-6	2	2
COc1ccccc1NC(=O)c1cc2c(=O)n(C)c3ccccc3c2n1C	-22	54*	-3	15	10	-17
Cc1ccc(C(=O)c2coc3c2C(=O)C(=O)c2ccccc2-3)cc1	2	-4	-4	36*	4	-15
O=S1(=O)CC(O)C(Nc2ccccc2)C1 (centres undefined)	26*	-4	-6	-8	0	42*
O=C(c1ccccc1)N1CCN2C(=O)c3ccccc3C12c1ccc(Cl)cc1 (centres undefined)	-2	-5	-11	6	1	-14
C[C@@H]1CN([C@H](C)CO)C(=O)c2cc(NC(=O)Nc3ccc(C(F)(F)F)cc3)ccc2O[C@H]1CN(C)S(=O)(=O)c1cccs1	0	-1	0	6	1	2
CC(=O)c1c(C)[nH]c(C)c1C(C)=O	32*	-8	0	-18	1	27*
Cc1cccc(C(=O)NC(=S)Nc2c(C)n(C)n(-c3ccccc3)c2=O)c1	-2	-19	-6	8	1	4
CC(C)[N+](C)(C)CC#CC(O)(c1ccccc1)c1ccccc1	-60	99*	-18	100*	1	-32
CC(C)NC(=O)N1c2ccccc2Sc2ccccc21	-14	21	-10	7	-1	-7
Nc1ccc2nc3c(=O)n(CCc4ccccc4)c(=O)[nH]c3nc2c1	-18	18	165*	33*	45*	-31
CCOC(=O)c1c(NC(=O)CN2C(=O)NC(C)(c3ccc(OC(F)F)cc3)C2=O)sc(C)c1C (centres undefined)	6	18	15	17	18	4
Nc1c(C(=O)N2CCOCC2)sc2nc3c(cc12)CCC3	15	35*	0	-5	2	0
N#Cc1ccccc1Cn1cc(/C=C/[N+](=O)[O-])c2ccccc21	-13	16	15	50*	5	-1
Cc1cn([C@H]2C[C@H](O)[C@@H](/C=C/C(=O)NCCc3cccs3)O2)c(=O)[nH]c1=O	3	-5	1	-1	3	1
CCCn1c(N)c(C(=O)CSc2nc(C)nc3sc(C)c(C)c23)c(=O)[nH]c1=O	1	2	-1	-1	0	4
O=C(Nc1c(C(=O)N2CCC(N3CCCCC3)CC2)oc2ccccc12)c1ccc(F)cc1	-1	-1	-8	4	1	5
Cc1ccc(NS(=O)(=O)c2ccc(C(=O)OCC(=O)Nc3cc(C)on3)cc2)cc1	-5	7	26*	4	19	2
CCN1C(=O)CC2(C[N+]3(C)CCC2CC3)C1=O (centres undefined)	-18	4	-6	53*	1	-17
O=C(COc1ccccc1)N(Cc1cccs1)C1CCS(=O)(=O)C1 (centres undefined)	-8	2	-4	5	0	-1
SMILES	M4 PAM	M4 antag	CHRM5 agonist	CHRM5 antagonist	M4 ag	M5 PAM
OC(c1ccc(F)cc1)c1nc(-c2cc3ccccc3o2)cs1 (centres undefined)	-10	20	15	7	61*	-15
COc1ccc(CC(=O)Nc2nc(OCCN3CCCC3=O)cnc2-c2cccc(C(F)(F)F)c2)cc1	-1	-4	-1	0	4	-4
COc1cccc(NC(=O)CN(C)C(=O)CC(NC(=O)c2ccccc2Cl)c2ccccc2)c1 (centres undefined)	10	-13	2	-10	3	4
COc1ccc(N(CC(=O)NCCc2ccccc2)C(=O)c2csnn2)cc1OC	4	-1	0	2	0	2
CCC(=O)N1CCc2cc(S(=O)(=O)CCC(=O)Nc3nc(C)cs3)ccc21	6	-10	-1	-3	1	28*
O=C1c2cccc3c(N4CCCCC4)ccc(c23)C(=O)N1c1ccccn1	3	-2	3	3	2	-3
CCOC(=O)/C(=N/Nc1ccc(Br)cc1)N1CC(C)OC(C)C1 (centres undefined)	9	-13	-3	9	-2	-10
CCOc1cc(NC(=S)Nc2ccccc2OC)c(OCC)cc1NC(=O)c1ccccc1C	16	0	4	-4	-2	5
COc1ccc(-c2nnc(SCC(=O)Nc3ccc(C(=O)O)cc3)n2-c2ccc(Cl)cc2)cc1	13*	-9	-1	0	0	-3
COc1ccc2cc(C(=O)C3CCCN(C(=O)c4cnn(C(C)C)c4)C3)ccc2c1 (centres undefined)	-1	-4	-2	0	6	-4
COc1cc(/C=C/CN2CCN(CCC(C)C)C(CCO)C2)ccc1O (centres undefined)	-6	2	-6	4	1	5
O=C1NC(=S)N/C1=C/c1cccc2ccccc12	5	-16	-4	14	0	-7
Cc1ccccc1C[n+]1cccc2ccccc21	-3	18	-13	9	0	-7
CCc1cccc(C)c1NC(=O)C1CC(=O)N(C2CCCC2)C1 (centres undefined)	6	-23	3	-5	0	9
CC(C)C[C@H]1CN=C(Nc2ccccc2)N1CCc1ccc(F)cc1	-18	47*	64*	13	115*	-40
O=C(c1c[nH]c(C(=O)C(Cl)(Cl)Cl)c1)c1ccc(F)cc1F	-2	0	0	28*	22	-12
